What was measured:
[1] = system: Mus musculus; test: Toxicity in mouse assessed as effect on survival at 160 mg/kg, po administered for 3 days measured after 30 days; type: organism-based; conditions: in vivo, 720 h
Method in brief: (§1)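 Groups of five healthy mice were dosed per os for three consecutive days, suspended in 0.5% hydroxyethylcellulose–0.1% Tween 80. Behaviour and appearance were monitored twice daily for 30 days, with survival assessed at 30 days. Non-toxic was defined as all 5 surviving with normal appearance and behaviour.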

[2] = target: Botulinum neurotoxin type A (Clostridium botulinum) (UniProt P0DPI0); test: (§2) Inhibition of Clostridium botulinum BoNT/A light chain using P39 as substrate preincubated for 10 mins followed by substrate addition measured after 10 mins by HPLC method
[3] = target: Botulinum neurotoxin type A (Clostridium botulinum, UniProt P0DPI0); test: as §2
[4] = target: Botulinum neurotoxin type A (Clostridium botulinum) (UniProt P0DPI0); test: Inhibition of Clostridium botulinum BoNT/A holotoxin-mediated SNAP-25 cleavage in mouse HBG3 cell-derived motor neurons assessed as full length of SNAP-25 at 20 uM treated at 30 mins post intoxication by Western blot method relative to control; design: scale not given: the % may be the effect or the level left
[5] = system: Mus musculus; test: Toxicity in mouse assessed as effect on appearance at 160 mg/kg, po administered for 3 days measured 2 times a day for 30 days; type: organism-based; conditions: in vivo, 720 h; method in brief: as §1
[6] = system: Mus musculus; test: Toxicity in mouse assessed as effect on survival at 400 to 600 mg/kg, po administered as single dose measured after 30 days; type: organism-based; conditions: in vivo, 720 h
Method in brief: (§3)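 Two groups of 5 healthy mice each received one oral dose, 400 or 600 mg/kg. Survival, appearance and behaviour were followed for 30 days. Non-toxic was defined as all 5 surviving with normal appearance and behaviour.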

[7] = system: Mus musculus; test: Toxicity in mouse assessed as effect on behavior at 400 to 600 mg/kg, po administered as single dose measured 2 times a day for 30 days; type: organism-based; conditions: in vivo, 720 h; method in brief: as §3
[8] = Distribution co-efficient, log D of the compound at pH 1 by reversed-phase thin-layer chromatographic method; type: physicochemical; conditions: buffer
Method in brief: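 Reversed-phase thin-layer chromatography at pH 1, mobile phase MeOH/HCl (70/30).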

[9] = Octanol/TBS buffer distribution co-efficient, […] by shake flask method; type: physicochemical; conditions: octanol/water
[10] = Solubility of the compound at pH 7.4 by light scattering-based laser nephelometric method; type: physicochemical; conditions: buffer
Method in brief: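 Solubility measured by laser nephelometry (light scattering), pH 7.4, n=3.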

[11] = system: Liver; test: Intrinsic clearance in human liver microsomes after 1 hr; type: ADME, microsome
Method in brief: (§4)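 Substrate-depletion assay: compound incubated with human or mouse liver microsomes for 1 h at 37°C. Half-life and intrinsic clearance derived from compound loss.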

[12] = system: Liver; test: Intrinsic clearance in mouse liver microsomes after 1 hr; type: ADME, microsome; method in brief: as §4
[13] = system: Plasma; test: Metabolic stability in human plasma assessed as compound remaining after 1 hr; type: ADME, cell-free
Method in brief: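 Compound incubated in human plasma for 1 h at 37°C; percent remaining determined.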

[14] = target: T1, Cytochrome P450 3A4 (Homo sapiens, UniProt P08684); test: Inhibition of CYP3A4 (unknown origin) using BQ as substrate; type: ADME
T1 sequence (P08684 whole entry): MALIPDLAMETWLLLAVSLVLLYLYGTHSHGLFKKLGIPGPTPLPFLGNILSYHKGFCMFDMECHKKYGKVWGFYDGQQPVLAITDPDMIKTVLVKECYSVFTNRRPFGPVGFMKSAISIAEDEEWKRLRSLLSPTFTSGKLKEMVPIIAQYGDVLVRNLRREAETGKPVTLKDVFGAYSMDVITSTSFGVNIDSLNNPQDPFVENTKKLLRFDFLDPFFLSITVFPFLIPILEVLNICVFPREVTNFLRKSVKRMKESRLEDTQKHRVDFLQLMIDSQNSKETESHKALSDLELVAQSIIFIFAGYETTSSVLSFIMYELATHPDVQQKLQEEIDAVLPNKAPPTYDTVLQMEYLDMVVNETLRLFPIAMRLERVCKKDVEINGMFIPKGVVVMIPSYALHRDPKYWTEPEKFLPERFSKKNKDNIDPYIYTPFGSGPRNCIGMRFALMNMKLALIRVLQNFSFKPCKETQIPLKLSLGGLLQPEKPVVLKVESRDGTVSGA
Method in brief: (§5)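 Active CYP450 enzyme incubated at 37°C for a set time with a fluorogenic probe substrate (BQ, DBF or BFC for CYP3A4; CEC for CYP2C19; AMMC for CYP2D6). IC50 derived from net fluorescent signal.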

[15] = target: T1, Cytochrome P450 3A4; test: Inhibition of CYP3A4 (unknown origin) using DBF as substrate; type: ADME; method in brief: as §5
[16] = target: T1, Cytochrome P450 3A4; test: Inhibition of CYP3A4 (unknown origin) using BFC as substrate; type: ADME; method in brief: as §5
[17] = target: Cytochrome P450 2D6 (Homo sapiens, UniProt P10635); test: Inhibition of CYP2D6 (unknown origin) using AMMC as substrate; type: ADME; method in brief: as §5
Sequence of Cytochrome P450 2D6 (P10635 whole entry): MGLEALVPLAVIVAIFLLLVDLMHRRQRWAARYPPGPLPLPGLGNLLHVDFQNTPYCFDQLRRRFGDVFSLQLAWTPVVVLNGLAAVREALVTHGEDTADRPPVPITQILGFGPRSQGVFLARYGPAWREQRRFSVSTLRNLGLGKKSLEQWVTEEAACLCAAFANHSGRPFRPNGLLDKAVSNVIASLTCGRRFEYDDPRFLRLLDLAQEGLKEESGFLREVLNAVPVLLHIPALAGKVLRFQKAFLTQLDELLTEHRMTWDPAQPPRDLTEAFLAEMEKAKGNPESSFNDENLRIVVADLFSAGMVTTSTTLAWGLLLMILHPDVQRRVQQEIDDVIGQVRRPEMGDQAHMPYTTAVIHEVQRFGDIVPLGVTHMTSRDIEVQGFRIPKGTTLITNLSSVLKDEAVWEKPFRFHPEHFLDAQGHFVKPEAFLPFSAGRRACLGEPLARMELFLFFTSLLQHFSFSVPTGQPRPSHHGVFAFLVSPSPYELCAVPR

[18] = Drug uptake in mouse serum at 600 mg/kg, po measured at 15 mins by UPLC-MS/MS method; type: ADME, organism-based; conditions: read-out: Drug uptake
Method in brief: (§6)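 Single oral dose (400 mg/kg, 7 mice; 600 mg/kg, 6 mice), dissolved in DMSO and suspended in 0.5% hydroxyethylcellulose–0.1% Tween 80. Blood taken by cardiac puncture under chloroform, one mouse per time point, 15–120 min. Serum proteins precipitated with 2 volumes acetonitrile; analysed by UPLC-MS/MS against blank human serum calibration. Half-life read from the concentration–time curve.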

[19] = Apparent permeability across basolateral to apical side in MDCK cells expressing MDR1 after 1 hr; type: ADME, cell-based, Canis lupus familiaris; conditions: dog
Method in brief: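 MDR1-transfected MDCK cell monolayer; compound applied to the basolateral compartment and incubated 1 h at 37°C. Apparent permeability measured in the B→A direction.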

[20] = Drug uptake in mouse serum at 400 mg/kg, po measured at 15 mins by UPLC-MS/MS method; type: ADME, organism-based; conditions: read-out: Drug uptake; method in brief: as §6
[21] = Drug uptake in mouse serum at 400 mg/kg, po measured at 30 mins by UPLC-MS/MS method; type: ADME, organism-based; conditions: read-out: Drug uptake; method in brief: as §6
[22] = Drug uptake in mouse serum at 400 mg/kg, po measured at 60 mins by UPLC-MS/MS method; type: ADME, organism-based; conditions: read-out: Drug uptake; method in brief: as §6
[23] = system: Serum; test: Drug uptake in mouse serum at 400 mg/kg, po measured at 120 mins by UPLC-MS/MS method; type: ADME, organism-based; conditions: in vivo, 2 h, BLD = below limit of detection; method in brief: as §6
[24] = Drug uptake in mouse serum at 600 mg/kg, po measured at 45 mins by UPLC-MS/MS method; type: ADME, organism-based; conditions: read-out: Drug uptake; method in brief: as §6
[25] = Drug uptake in mouse serum at 600 mg/kg, po measured at 60 mins by UPLC-MS/MS method; type: ADME, organism-based; conditions: read-out: Drug uptake; method in brief: as §6
[26] = Drug uptake in mouse serum at 600 mg/kg, po measured at 90 mins by UPLC-MS/MS method; type: ADME, organism-based; conditions: read-out: Drug uptake; method in brief: as §6
[27] = system: Mus musculus; test: Tmax in mouse at 600 mg/kg, po by UPLC-MS/MS method; type: ADME, organism-based; conditions: in vivo
Method in brief: (§7)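 Single oral dose in DMSO suspended in 0.5% hydroxyethylcellulose–0.1% Tween 80, given to 7 (400 mg/kg) or 6 (600 mg/kg) mice. Serum came from cardiac puncture under chloroform, one mouse per time point, 15–120 min. Acetonitrile-precipitated serum was analysed by UPLC-MS/MS against calibration in blank human serum.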

[28] = system: Mus musculus; test: Cmax in mouse at 600 mg/kg, po by UPLC-MS/MS method; type: ADME, organism-based; design: dose 600 mg/kg, route oral; conditions: in vivo; method in brief: as §6
[29] = system: Mus musculus; test: AUC (0 to 120 mins) in mouse at 400 mg/kg, po by UPLC-MS/MS method; type: ADME, organism-based; design: dose 400 mg/kg, time < 2 hr, route oral; conditions: in vivo, 2 h
[30] = system: Mus musculus; test: AUC (0 to 120 mins) in mouse at 600 mg/kg, po by UPLC-MS/MS method; type: ADME, organism-based; design: dose 600 mg/kg, time < 2 hr, route oral; conditions: in vivo, 2 h
[31] = system: Mus musculus; test: Time at which drug concentration stays above 3 uM in mouse at 400 mg/kg, po by UPLC-MS/MS method; type: ADME, organism-based; conditions: in vivo; method in brief: as §7
[32] = Protein binding in mouse plasma at 400 mg/kg, po by ultra-centrifugation method; type: ADME, organism-based; conditions: read-out: PPB
[33] = system: Mus musculus; test: Drug metabolism in mouse assessed as (3alpha,5beta,7alpha,12alpha)-3-Amino-24-({4-[(7-chloroquinolin-4-yl)amino]butyl}amino)cholane-7,12-diol formation at 400 to 600 mg/kg, po by UPLC-MS/MS method; type: ADME, organism-based; conditions: in vivo
[34] = system: Mus musculus; test: Drug metabolism in mouse assessed as monoacetylated metabolite formation at 400 to 600 mg/kg, po by UPLC-MS/MS method; type: ADME, organism-based; conditions: in vivo
[35] = system: Mus musculus; test: Drug metabolism in mouse assessed as M+32 metabolite formation at 400 to 600 mg/kg, po by UPLC-MS/MS method; type: ADME, organism-based; conditions: in vivo

Q: Which results are given for `CC(=O)O[C@H]1C[C@H]2[C@@H]([C@H](OC(C)=O)C[C@@H]3C[C@H](N)CC[C@@]32C)[C@@H]2CC[C@H]([C@H](C)CCCNCCCCNc3ccnc4cc(Cl)ccc34)[C@@]12C`?
A: Activity [1]: Non-Toxic; inhibition [2]: Dose-dependent effect; IC50 [3]: 4.5 µM; Activity [4]: 64%; Activity [5]: Non-Toxic; Activity [6]: Non-Toxic; Activity [7]: Non-Toxic; chromatographic logD [8]: 2.55; logD [9]: 2.07; solubility kinetic [10]: > 50 µg/mL; CLH [11]: < 23 µL/min/mg; CLH [12]: < 23 µL/min/mg; Stability [13]: > 85%; IC50 [14]: 1.1 µM; IC50 [15]: 1.2 µM; IC50 [16]: 1.4 µM; IC50 [17]: > 10 µM; concentration at 0.25 h [18]: 11.9 µM; Papp [19]: 24.6 ×10⁻⁶ cm/s; concentration at 0.25 h [20]: 3.3 µM; concentration at 0.5 h [21]: 4 µM; concentration at 1 h [22]: 2.8 µM; Drug uptake [23]: Bld; concentration at 0.75 h [24]: 3.1 µM; concentration at 1 h [25]: 2.5 µM; concentration at 1.5 h [26]: 4 µM; Tmax [27]: 15 min; Cmax [28]: 11.9 µM; AUC [29]: 253 µM·min; AUC [30]: 526 µM·min; Time [31]: > 45 min; fraction unbound [32]: < 0.01; Drug metabolism [33]: Metabolite_Notdetected; Drug metabolism [34]: Metabolite_Notdetected; Drug metabolism [35]: Metabolite_Notdetected
